hERG rescue: hERG rescue from dofetilide block, primary screen, cell-based, CHO-hERG, FluxOR thallium flux, dofetilide IC70. dofetilide IC70 present. 310,000 compounds, 0.51% hits. activation (rescue from dofetilide block), less the hit threshold, % at 10 µM;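 active = activation above the mean of controls blocked by dofetilide plus 5 SD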;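 also: thallium influx through hERG after potassium depolarization seen as dye fluorescence rise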
Target sequence (Q12809 whole entry, looked up): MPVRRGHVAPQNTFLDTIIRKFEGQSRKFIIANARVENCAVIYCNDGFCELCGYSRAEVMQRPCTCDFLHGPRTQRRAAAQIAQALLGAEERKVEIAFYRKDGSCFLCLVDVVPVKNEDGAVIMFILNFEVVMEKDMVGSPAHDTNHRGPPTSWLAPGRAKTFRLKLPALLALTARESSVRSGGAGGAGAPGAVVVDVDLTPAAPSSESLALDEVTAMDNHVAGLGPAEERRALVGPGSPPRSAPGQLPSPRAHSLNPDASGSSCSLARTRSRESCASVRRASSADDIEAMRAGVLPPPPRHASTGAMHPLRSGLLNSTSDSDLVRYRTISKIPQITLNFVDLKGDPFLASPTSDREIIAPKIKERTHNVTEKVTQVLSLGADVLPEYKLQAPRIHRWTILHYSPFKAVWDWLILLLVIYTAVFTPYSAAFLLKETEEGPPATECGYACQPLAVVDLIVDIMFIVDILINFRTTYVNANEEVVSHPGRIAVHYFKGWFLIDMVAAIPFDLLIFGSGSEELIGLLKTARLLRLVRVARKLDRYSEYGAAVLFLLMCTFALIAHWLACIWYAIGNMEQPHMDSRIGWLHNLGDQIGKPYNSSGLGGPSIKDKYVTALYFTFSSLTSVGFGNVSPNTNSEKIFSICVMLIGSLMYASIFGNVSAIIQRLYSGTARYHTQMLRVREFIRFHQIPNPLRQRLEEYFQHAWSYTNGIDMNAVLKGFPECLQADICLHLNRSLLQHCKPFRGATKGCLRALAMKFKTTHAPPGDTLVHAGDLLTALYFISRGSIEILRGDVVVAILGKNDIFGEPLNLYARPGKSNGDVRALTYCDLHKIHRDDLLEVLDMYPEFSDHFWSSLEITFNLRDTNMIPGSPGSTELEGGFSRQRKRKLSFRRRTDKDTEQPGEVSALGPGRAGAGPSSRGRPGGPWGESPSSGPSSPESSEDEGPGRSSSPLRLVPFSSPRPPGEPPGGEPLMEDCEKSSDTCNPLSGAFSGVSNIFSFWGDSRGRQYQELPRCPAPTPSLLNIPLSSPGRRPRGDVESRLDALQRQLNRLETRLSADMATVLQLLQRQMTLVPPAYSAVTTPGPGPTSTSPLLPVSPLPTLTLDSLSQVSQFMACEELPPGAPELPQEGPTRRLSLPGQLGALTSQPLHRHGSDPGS
KCNQ1 block: inhibitors of human KCNQ1 channel, primary screen, cell-based, thallium flux, high-throughput. CHO-K1 KCNQ1, FluxOR thallium flux fluorescence; active compounds read high. B-score at 10 µM. 310,000 compounds, 1.3% hits;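 active = compounds whose thallium flux B-score, printed positive for inhibition, exceeds three library SD while starting fluorescence stays within three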;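 also: channel opened by potassium depolarization with thallium stimulus after 20 min compound exposure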
KCNK9 inh: KCNK9 potassium channel inhibitors, primary screen, HEK293 cells, thallium flux; FluxOR thallium flux fluorescence; active compounds read low; B-score at 10 µM; 310,000 compounds, 1.2% hits; AID 488922, 2010;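 active = ratio B-score over 3 SD below the library mean, with starting fluorescence within 5 SD of its mean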;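 also: negative B-score means less thallium flux so channel inhibition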
Kir21 block: inhibitors of mouse Kir2.1 inward-rectifier potassium channel; B-score at 10 µM; 310,000 compounds, 0.85% hits; AID 1672, 2009; Inward rectifier potassium channel 2 (Mus musculus), P35561; HEK293-Kir2.1, FluxOR thallium flux fluorescence; active compounds read low;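 active = fluorescence ratio B-score at or below minus 3 SD of library scores, with starting-brightness B-score within 2 SD, cut at about -4.2 in these data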;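 also: channel flux triggered by added potassium and thallium sulfate stimulus; B-score of peak minus minimum fluorescence over baseline after thallium stimulus; more negative B-score means stronger Kir2.1 block with less thallium influx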
KCNK3 inh: human KCNK3 channel inhibitors, primary screen, CHO cells, FluxOR thallium flux, B-score; FluxOR fluorescence; active compounds read low; B-score at 10 µM; 340,000 compounds, 0.84% hits;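 active = B-score under library mean minus 4 SD, starting fluorescence ratio at most library mean plus 5 SD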;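 also: more negative B-score means stronger inhibition of thallium flux through KCNK3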
KCNQ1 pot: potentiators or activators of KCNQ1 channel, primary screen, cell-based, thallium flux, high-throughput; B-score at 10 µM; 310,000 compounds, 0.35% hits; AID 2648, 2010; CHO-K1 KCNQ1, thallium flux FluxOR fluorescence; active compounds read high;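 active = fluorescence ratio B-score, a plate-corrected score, at least three library SD, with initial intensity B-score within 5 SD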
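Assay system: CHO-K1 cells stably expressing KCNQ1. Medium: assay buffer for compound exposure, DMSO matched across wells. Timing: 37 °C overnight plating, 90-min dark dye load, 20-min compound pretreatment. Signal: kinetic FluxOR fluorescence, 10 s baseline plus 110 s post-stimulus.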
Large screens that a line does not name were inactive. Compounds with a hit are over-represented: about 3.7% of the library has one in this group of screens.

CSCCC(NS(=O)(=O)c1ccc(C)cc1)C(=O)NC1CCCCCC1 (configuration not stated)	none
COc1ccccc1CNS(=O)(=O)c1ccc(Br)s1	Kir21 block -5
N#Cc1c(N)oc(-c2ccc3c(c2)OCO3)c1-c1ccc2c(c1)OCO2	KCNK9 inh -6.8
Cc1cc(NCCCn2ccnc2)n2nc(C)c(-c3ccccc3)c2n1	KCNQ1 block 6
O=C(COc1ccc(Cl)cc1)NCCCNC(=O)c1ccncc1	none
CCOP(=O)(OCC)C(NC(=O)Nc1ccccc1)c1ccccc1 (configuration not stated)	none
Cc1ccc2oc(C(=O)N(Cc3ccccc3)C3CCS(=O)(=O)C3)c(C)c2c1 (configuration not stated)	none
C=CCn1c(Cc2cccs2)nnc1SC/C=C/c1ccccc1	Kir21 block -15
CCOc1ncnc2c1oc1nc(CC(C)C)c3c(c12)CC(C)(C)OC3	none
O=C(O)C(Cc1ccccc1)N1C(=O)c2ccccc2C1=O (configuration not stated)	none
Cc1cccc2sc(NC(=O)C3CCN(S(=O)(=O)c4cc([N+](=O)[O-])ccc4Cl)CC3)nc12	KCNQ1 block 11
O=C(O)C(Cc1ccccc1)N1C(=O)/C(=C/c2cccs2)SC1=S (configuration not stated)	none (no result: hERG rescue, KCNQ1 block, KCNK9 inh, Kir21 block, KCNQ1 pot)
O=C(C1CC(=O)N(c2ccc3c(c2)OCCO3)C1)N1CCN(c2cccc(C(F)(F)F)c2)CC1 (configuration not stated)	none
S=C(Nc1ccccc1)Nc1ccc(Br)cc1	KCNQ1 block 6
CCOc1ccccc1C(=O)NC(C(=O)N(C)Cc1ccc2c(c1)OCO2)C(C)C (configuration not stated)	KCNK3 inh -9.25 (no result: hERG rescue, KCNQ1 block, KCNK9 inh, Kir21 block, KCNQ1 pot)
CCCCCCn1c(C(C)NC(=O)c2ccco2)nc2ccccc21 (configuration not stated)	Kir21 block -9
COCC1CCN(Cc2nc(-c3ccc(OC)cc3)no2)CC1	none
O=C(/C=C\c1ccc2c(c1)OCO2)Nc1nnc(SCC(=O)OCc2ccccc2)s1	none (no result: KCNK3 inh)
Cn1nc(C(F)(F)F)c(CN2CC(C)(C)C2=O)c1N1CCOCC1	hERG rescue 5.0
CCOc1ccc(C2C(C(=O)OC)=C(C)N=C3SCCC(=O)N32)cc1OCC (configuration not stated)	KCNK3 inh -8.8
COc1ccc(/C=N/n2c(-c3ccccc3)n[nH]c2=S)cc1	none
Cc1ccc(C)c(S(=O)(=O)NCC(c2ccc3c(c2)OCO3)N2CCOCC2)c1 (configuration not stated)	none
CCCC(=O)Nc1ccc(OCC(O)CNC(C)C)c(C(C)=O)c1 (configuration not stated)	KCNQ1 pot 9
CCCCC(=O)Nc1nc(C)c(-c2csc(Nc3cc(OC)ccc3OC)n2)s1	KCNK9 inh -7.82
O=C1c2ccccc2S(=O)(=O)c2cc(C(=O)N3CCC(C(=O)N4CCCCC4)CC3)ccc21	none (no result: KCNK3 inh)
COc1ccc(OC)c(NC(=O)c2cccnc2Sc2cc(C)ccc2C)c1	KCNK9 inh -7.59
Cc1nc2nc(-c3ccc(Cl)cc3)cn2nc1C	none
CCCCC/C=N\NC(=O)Cc1ccc([N+](=O)[O-])cc1	KCNQ1 pot 7
CCN(c1ccccc1)S(=O)(=O)c1ccc(NC(=S)NC(=O)c2ccc(Br)o2)cc1	hERG rescue 11, KCNQ1 pot 12
CC(Cc1cccs1)NC(=O)Nc1ccc(F)cc1 (configuration not stated)	KCNK9 inh -6.62
CCCN(CCC)c1nc2ccccc2nc1C(C#N)C(=O)OC(C)COC (configuration not stated)	KCNQ1 block 8 (no result: KCNK3 inh)
CN(Cc1nc2ccccc2c(=O)[nH]1)C(=O)c1ccccc1OCc1ccc(Cl)cc1	none (no result: hERG rescue, KCNQ1 block, KCNK9 inh, Kir21 block, KCNQ1 pot)
O=[N+]([O-])c1ccc(C2CC(c3ccccc3)=Nc3ccccc3S2)cc1 (configuration not stated)	KCNK9 inh -7.9
COc1ccccc1N(CC(=O)NC(C)(C)C)S(=O)(=O)c1cccs1	none
CCN1C(=O)c2cccc3c(NC(=O)c4ccc5c(c4)OCCO5)ccc1c23	KCNK3 inh -10
CCNc1ccc(Br)cc(C(=O)/C=C/c2c(Cl)cccc2Cl)c1=O	KCNQ1 block 6, KCNK3 inh -9
Cc1cc(S(=O)(=O)N2CCOCC2)ccc1OCC(=O)Nc1ccc(F)cc1	none
CC1=CC2=NC(=O)/C(=C\c3cc(C)n(-c4cccc(Cl)c4)c3C)C(=N)N2O1	none
Fc1cccc(CO/N=C/c2c(-c3ccccc3)nc3ccc(Cl)cn23)c1	hERG rescue 6.7, KCNK9 inh -6.6
Cc1cccc(C(=O)NC(=S)NNC(=O)c2cccs2)c1	KCNQ1 pot 8
O=C1N(Cc2ccc(F)cc2)CCN1c1ccc(F)cc1	KCNQ1 pot 19
CC(=O)Nc1ccc(N(C(=O)Cn2nnc3ccccc32)C(C(=O)NC2CCCC2)c2ccc(O)c(O)c2)cc1 (configuration not stated)	none
Cc1ccc(CCNC(=O)CN(C)S(=O)(=O)c2ccc3c(c2)n(C)c(=O)c(=O)n3C)cc1	none
CC(C(=O)Nc1ccc(C#N)cc1)N(C)Cc1cccs1 (configuration not stated)	none
CNCCCCOc1ccc(C(C)(C)C)cc1Cl	Kir21 block -4.9
C=CC[n+]1c(C)csc1Nc1ccc(C)cc1	none
COCCn1nnnc1C(c1cccs1)N1CCN(c2cc(C)ccc2C)CC1 (configuration not stated)	KCNK9 inh -7.98, KCNK3 inh -9.2
CN(Cc1ccccc1)c1ccc2nnc(-c3ccccc3)n2n1	Kir21 block -5.2
C=C1[C@H](C)CN[C@H]1CCO	none (no result: hERG rescue, KCNQ1 block, KCNK9 inh, Kir21 block, KCNQ1 pot)
O=C(CCc1ccccc1Cl)Nc1ccc(S(=O)(=O)N2CCOCC2)cc1	hERG rescue 7.0
Nc1nc(=S)[nH]c2c1C1(CCCC1)Cc1ccccc1-2	hERG rescue 6.1
COc1ccc2ccccc2c1CNC(C)CCc1ccccc1 (configuration not stated)	Kir21 block -7.7
CC1CN(C(=O)CCn2c(=O)oc3ccccc32)CC(C)O1 (configuration not stated)	KCNK3 inh -9
CCc1cc(-c2nc(N)ncc2-c2csc(C)n2)c(O)cc1OC	none
O=C(COc1ccc(S(=O)(=O)N2CCCCC2)cc1)N1CCCC1	none
